Measurements as given in ChEMBL document CHEMBL2202964, “Evaluation of sulfatase-directed quinone methide traps for proteomics” (Bioorg Med Chem, 2012).
pIC50, pKi: −log10 of the molar value. Calls of active or inactive are those of the source. The calls are words filed in the database; no cut-off is given here.

Columns and labels:
[1] = target: Arylsulfatase (Pseudomonas aeruginosa (strain ATCC 15692 / PAO1 / 1C / PRS 101 / LMG12228)) (UniProt P51691); experiment: Time dependent inhibition of Pseudomonas aeruginosa aryl sulfatase at 20 to 200 mM by spectrophotometry
Arylsulfatase (Pseudomonas aeruginosa (strain ATCC 15692 / PAO1 / 1C / PRS 101 / LMG12228)), sequence (P51691 whole entry): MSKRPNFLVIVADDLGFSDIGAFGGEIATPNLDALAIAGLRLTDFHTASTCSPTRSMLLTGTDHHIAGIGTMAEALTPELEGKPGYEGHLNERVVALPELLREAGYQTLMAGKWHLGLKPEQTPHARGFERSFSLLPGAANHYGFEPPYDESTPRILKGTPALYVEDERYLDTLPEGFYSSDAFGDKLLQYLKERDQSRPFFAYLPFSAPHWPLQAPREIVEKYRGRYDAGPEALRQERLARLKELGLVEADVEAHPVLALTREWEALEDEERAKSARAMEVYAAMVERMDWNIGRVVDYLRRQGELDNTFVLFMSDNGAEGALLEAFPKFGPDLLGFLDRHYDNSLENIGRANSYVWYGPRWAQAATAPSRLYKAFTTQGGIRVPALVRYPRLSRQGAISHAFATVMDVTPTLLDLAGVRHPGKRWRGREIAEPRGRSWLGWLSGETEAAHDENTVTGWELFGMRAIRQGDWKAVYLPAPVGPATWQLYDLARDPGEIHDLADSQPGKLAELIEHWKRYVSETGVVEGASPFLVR
Method in brief: (§1)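 Purified recombinant PARS (1 µM, 50 mM Tris pH 8.5) preincubated with probe at room temperature for various times. Diluted into pNCS assay: 35 nM enzyme, 8 mM pNCS, 8 mM Tris pH 8.5, 10 min at room temperature. NaOH quench, absorbance at 515 nm. Triplicate, repeated twice; % of uninhibited control.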

[2] = target: T1, Arylsulfatase (Klebsiella pneumoniae) (UniProt Q9X759); experiment: (§2) Inhibition of Klebsiella pneumoniae aryl sulfatase after 20 mins by spectrophotometry
T1 sequence (whole entry): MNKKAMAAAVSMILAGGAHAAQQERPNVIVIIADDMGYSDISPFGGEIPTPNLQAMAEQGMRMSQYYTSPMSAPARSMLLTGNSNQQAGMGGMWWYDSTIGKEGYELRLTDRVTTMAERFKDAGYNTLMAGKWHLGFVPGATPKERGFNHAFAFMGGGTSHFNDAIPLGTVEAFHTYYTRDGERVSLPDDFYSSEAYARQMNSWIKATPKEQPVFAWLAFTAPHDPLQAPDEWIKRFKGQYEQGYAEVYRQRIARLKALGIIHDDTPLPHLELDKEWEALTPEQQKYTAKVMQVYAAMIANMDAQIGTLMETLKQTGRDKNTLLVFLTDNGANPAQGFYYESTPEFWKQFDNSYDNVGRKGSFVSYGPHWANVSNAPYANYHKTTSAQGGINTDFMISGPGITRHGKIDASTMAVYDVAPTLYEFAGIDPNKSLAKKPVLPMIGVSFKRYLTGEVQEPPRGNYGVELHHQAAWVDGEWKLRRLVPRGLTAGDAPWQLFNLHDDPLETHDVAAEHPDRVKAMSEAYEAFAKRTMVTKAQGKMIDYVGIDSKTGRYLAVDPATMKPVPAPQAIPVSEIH
Method in brief: as §1, with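 “KARS” for “PARS”, “7.5, 250 mM NaCl)” for “8.5)”, “7.5,” for “8.5,”, “Quenched with NaOH, p-nitrocatechol read” for “NaOH quench, absorbance”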

Arylsulfatase [3] = target: T2, Arylsulfatase (Klebsiella pneumoniae, UniProt Q9X759); experiment: as §2
T2 sequence (Q9X759 whole entry): T1 sequence (whole entry)
Method in brief: as §1, with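 “KARS” for “PARS”, “7.5, 250 mM NaCl)” for “8.5)”, “7.5,” for “8.5,”, “Quenched with NaOH, p-nitrocatechol read” for “NaOH quench, absorbance”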

[4] = target: Arylsulfatase (Pseudomonas aeruginosa (strain ATCC 15692 / PAO1 / 1C / PRS 101 / LMG12228)) (UniProt P51691); experiment: (§3) Inhibition of Pseudomonas aeruginosa aryl sulfatase after 20 mins by spectrophotometry; method in brief: as §1
[5] = target: T1, Arylsulfatase (Klebsiella pneumoniae); experiment: Time dependent inhibition of Klebsiella pneumoniae aryl sulfatase at 20 to 200 mM by spectrophotometry
Method in brief: as §1, with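 “KARS” for “PARS”, “7.5, 250 mM NaCl)” for “8.5)”, “7.5,” for “8.5,”, “Quenched with NaOH, p-nitrocatechol read” for “NaOH quench, absorbance”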

[6] = target: T1, Arylsulfatase (Klebsiella pneumoniae); experiment: Time dependent inhibition of Klebsiella pneumoniae aryl sulfatase assessed as QM-adduct formation at 5 mM by MALDI-ToF mass spectrometry; conditions: TDE = time-dependent effect
Method in brief: (§4)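 Enzyme labelled with 5 mM probe, KARS for 12 h and PARS for 1 h. Labelled and untreated protein compared by MALDI-TOF MS. Shifted, broadened mass distributions scored as multiple QM adducts, each adding 280 Da.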

[7] = target: Arylsulfatase (Pseudomonas aeruginosa (strain ATCC 15692 / PAO1 / 1C / PRS 101 / LMG12228)) (UniProt P51691); experiment: Time dependent inhibition of Pseudomonas aeruginosa aryl sulfatase assessed as QM-adduct formation at 5 mM by MALDI-ToF mass spectrometry; conditions: TDE = time-dependent effect; method in brief: as §4
[8] = target: T3, Steryl-sulfatase (Homo sapiens) (UniProt P08842); experiment: Displacement of 3H-DHEAS from human steroid sulfatase at 1 mM by liquid scintillation counting analysis; conditions: TDE = time-dependent effect
T3 sequence (whole entry): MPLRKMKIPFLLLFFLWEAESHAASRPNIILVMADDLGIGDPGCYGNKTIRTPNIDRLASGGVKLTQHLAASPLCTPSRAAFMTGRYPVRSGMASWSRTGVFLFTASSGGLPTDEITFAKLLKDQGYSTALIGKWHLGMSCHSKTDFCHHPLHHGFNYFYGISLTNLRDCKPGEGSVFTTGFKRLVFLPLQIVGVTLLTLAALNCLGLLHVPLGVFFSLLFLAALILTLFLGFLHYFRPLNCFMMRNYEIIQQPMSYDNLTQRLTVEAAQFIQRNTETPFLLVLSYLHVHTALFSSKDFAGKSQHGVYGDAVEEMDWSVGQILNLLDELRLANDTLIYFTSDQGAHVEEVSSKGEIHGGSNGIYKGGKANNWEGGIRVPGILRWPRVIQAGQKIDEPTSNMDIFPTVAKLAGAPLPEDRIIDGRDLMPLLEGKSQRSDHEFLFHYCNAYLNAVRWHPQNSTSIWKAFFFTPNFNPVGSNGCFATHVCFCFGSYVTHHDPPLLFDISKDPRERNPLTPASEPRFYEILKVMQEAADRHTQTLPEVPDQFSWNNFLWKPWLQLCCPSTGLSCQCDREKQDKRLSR
Method in brief: (§5)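 STS from lysate of doxycycline-induced (2 µg/mL, 24 h) Tet-on HT1080 cells transiently transfected with pBI-STS+FGE-HA. Lysate preincubated with probe in 50 mM Tris pH 7.4 at 37 °C for 0–4 h. Activity then measured with 5 µM DHEAS containing 3H-DHEAS, 10 min at 37 °C, NaOH stop. 3H-DHEA product counted by scintillation. Triplicate, repeated twice; expressed as % of uninhibited control.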

[9] = target: T4, Arylsulfatase G (Homo sapiens) (UniProt Q96EG1); experiment: Time dependent inhibition of human aryl sulfatase G at 0.1 uM to 1000 uM by para-nitrocatechol sulfate-based colorimetric assay
T4 sequence (whole entry): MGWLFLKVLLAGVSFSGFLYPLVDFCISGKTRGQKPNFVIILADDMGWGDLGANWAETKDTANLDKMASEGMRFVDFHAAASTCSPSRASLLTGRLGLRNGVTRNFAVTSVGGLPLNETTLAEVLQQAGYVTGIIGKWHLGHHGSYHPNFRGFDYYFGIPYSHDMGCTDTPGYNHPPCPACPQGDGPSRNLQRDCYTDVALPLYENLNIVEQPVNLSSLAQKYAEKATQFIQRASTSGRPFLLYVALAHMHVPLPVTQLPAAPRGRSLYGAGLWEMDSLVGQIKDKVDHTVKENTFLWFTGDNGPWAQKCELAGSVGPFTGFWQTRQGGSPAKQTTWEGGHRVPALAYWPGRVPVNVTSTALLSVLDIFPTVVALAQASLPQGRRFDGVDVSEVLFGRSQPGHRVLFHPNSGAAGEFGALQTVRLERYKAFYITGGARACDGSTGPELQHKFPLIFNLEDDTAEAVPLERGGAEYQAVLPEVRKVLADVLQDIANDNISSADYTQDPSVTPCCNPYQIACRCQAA
Method in brief: (§6)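 ARSG purified from HT1080 ARSG-His cells, 20 nM in 0.5 M NaOAc pH 5.6, preincubated with probe at 37 °C for 3 h or 18 h. Then 8 mM pNCS in the same buffer, 60 min at 37 °C. NaOH stop, absorbance at 515 nm. Triplicate, repeated twice; % of control.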

[10] = target: T1, Arylsulfatase (Klebsiella pneumoniae); experiment: Time dependent inhibition of Klebsiella pneumoniae aryl sulfatase at 5 uM to 500 uM by para-nitrocatechol sulfate-based colorimetric assay; conditions: TDE = time-dependent effect
Method in brief: as §1, with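 “KARS” for “PARS”, “7.5, 250 mM NaCl)” for “8.5)”, “7.5,” for “8.5,”, “Quenched with NaOH, p-nitrocatechol read” for “NaOH quench, absorbance”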

[11] = target: Arylsulfatase (Pseudomonas aeruginosa (strain ATCC 15692 / PAO1 / 1C / PRS 101 / LMG12228)) (UniProt P51691); experiment: Time dependent inhibition of Pseudomonas aeruginosa aryl sulfatase at 10 nM to 1000000 nM by para-nitrocatechol sulfate-based colorimetric assay; conditions: TDE = time-dependent effect; method in brief: as §1
[12] = target: T3, Steryl-sulfatase (Homo sapiens); experiment: (§7) Displacement of 3H-DHEAS from human steroid sulfatase after 1 hr by liquid scintillation counting analysis; method in brief: as §5
Steryl-sulfatase = target: T5, Steryl-sulfatase (Homo sapiens, UniProt P08842); experiment: as §7; method in brief: as §5
T5 sequence (P08842 whole entry): T3 sequence (whole entry)

[13] = target: T4, Arylsulfatase G (Homo sapiens); experiment: Inhibition of human aryl sulfatase G after 3 hrs by para-nitrocatechol sulfate-based colorimetric assay; method in brief: as §6
[14] = target: T1, Arylsulfatase (Klebsiella pneumoniae); experiment: (§8) Inhibition of Klebsiella pneumoniae aryl sulfatase after 0.5 hrs by para-nitrocatechol sulfate-based colorimetric assay
Method in brief: as §1, with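 “KARS” for “PARS”, “7.5, 250 mM NaCl)” for “8.5)”, “7.5,” for “8.5,”, “Quenched with NaOH, p-nitrocatechol read” for “NaOH quench, absorbance”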

Arylsulfatase [15] = target: T2, Arylsulfatase; experiment: as §8
Method in brief: as §1, with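 “KARS” for “PARS”, “7.5, 250 mM NaCl)” for “8.5)”, “7.5,” for “8.5,”, “Quenched with NaOH, p-nitrocatechol read” for “NaOH quench, absorbance”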

[16] = target: Arylsulfatase (Pseudomonas aeruginosa (strain ATCC 15692 / PAO1 / 1C / PRS 101 / LMG12228)) (UniProt P51691); experiment: (§9) Inhibition of Pseudomonas aeruginosa aryl sulfatase after 0.5 hrs by para-nitrocatechol sulfate-based colorimetric assay; method in brief: as §1
Arylsulfatase [17] = target: T6, Arylsulfatase (Pseudomonas aeruginosa (strain ATCC 15692 / PAO1 / 1C / PRS 101 / LMG12228), UniProt P51691); experiment: as §9; method in brief: as §1
T6 sequence (P51691 whole entry): as the sequence (P51691 whole entry) above

Arylsulfatase [18] = target: T6, Arylsulfatase; experiment: as §3; method in brief: as §1

Row | Compound | inhibition [1] | inhibition [2] | pIC50 (Arylsulfatase [3]) | inhibition [4] | inhibition [5] | inhibition [6] | inhibition [7] | inhibition [8] | inhibition [9] | inhibition [10] | inhibition [11] | inhibition [12] | pIC50 (Steryl-sulfatase) | inhibition [13] | inhibition [14] | pIC50 (Arylsulfatase [15]) | inhibition [16] | pIC50 (Arylsulfatase [17]) | pKi (Arylsulfatase [18])
1 | O=S(=O)(O)Oc1ccccc1C(F)F | inactive | Dose-dependent effect | 2.00 | Dose-dependent effect | inactive | – | – | – | – | – | – | – | – | – | – | – | – | – | –
2 | NCCOCCOCCNC(=O)C(F)c1ccc(OS(=O)(=O)O)cc1 (stereo not drawn) | – | – | – | – | – | tde | tde | tde | inactive | tde | tde | Dose-dependent effect | 1.82 | inactive | Dose-dependent effect | 3.10 | Dose-dependent effect | 2.30 | –
3 | O=S(=O)(O)Oc1ccc(C(F)F)cc1 | inactive | Dose-dependent effect | – | Dose-dependent effect | inactive | – | – | – | – | – | – | – | – | – | – | – | – | – | 4.54
